# Data published in ChEMBL document CHEMBL1949586, “Conicasterol E, a small heterodimer partner sparing farnesoid X receptor modulator endowed with a pregnane X receptor agonistic activity, from the marine sponge Theonella swinhoei” (J Med Chem, 2012).
# Calls of active or inactive are those of the source. The calls are words filed in the database; no cut-off is given here.
# What was measured:
# Type in all cases: functional, cell-based
# [1] = biological target: T1, Bile acid receptor (Homo sapiens) (UniProt Q96RI1); test: Agonist activity at FXR expressed in human HepG2 cells at 50 uM after 48 hrs by luciferase reporter gene based transactivation assay
# T1 sequence (whole entry): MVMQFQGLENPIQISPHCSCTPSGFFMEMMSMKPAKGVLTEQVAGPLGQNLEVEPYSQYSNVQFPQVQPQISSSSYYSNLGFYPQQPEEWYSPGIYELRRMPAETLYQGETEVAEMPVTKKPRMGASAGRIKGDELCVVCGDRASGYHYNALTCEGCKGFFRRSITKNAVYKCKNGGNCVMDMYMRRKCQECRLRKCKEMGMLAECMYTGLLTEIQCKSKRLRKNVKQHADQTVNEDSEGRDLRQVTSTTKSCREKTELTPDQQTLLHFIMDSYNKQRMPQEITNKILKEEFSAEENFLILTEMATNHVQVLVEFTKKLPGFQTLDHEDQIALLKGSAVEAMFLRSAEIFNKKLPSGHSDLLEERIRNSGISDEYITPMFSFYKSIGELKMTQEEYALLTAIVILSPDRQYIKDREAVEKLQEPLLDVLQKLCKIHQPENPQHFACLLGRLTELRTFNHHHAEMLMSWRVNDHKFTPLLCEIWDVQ
# Outline: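 HepG2 cells (5 × 10⁵/well) were transfected using Fugene HD with pSG5-FXR, pSG5-RXR, pCMV-β-gal and the p(hsp27)-TK-LUC reporter (IR1 element). Cells were stimulated 48 h post-transfection for 18 h. Luciferase from lysates was normalised to β-galactosidase activity. Four experiments were run.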
# [2] = biological target: T1, Bile acid receptor (Homo sapiens); test: Antagonist activity at FXR expressed in human HepG2 cells assessed as inhibition of CDCA-mediated transactivation at 10 uM after 48 hrs by luciferase reporter gene assay
# Outline: (§1)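 Antagonism was tested in the FXR transactivation system: HepG2 cells transfected with FXR, RXR, β-gal and the hsp27 IR1-luciferase reporter. Cells were stimulated 48 h after transfection for 18 h with 10 μM CDCA plus test agent. Luciferase was normalised to β-gal. Four experiments were run.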
# [3] = biological target: T1, Bile acid receptor (Homo sapiens); test: Antagonist activity at FXR expressed in human HepG2 cells assessed as inhibition of CDCA-mediated transactivation at 50 uM after 48 hrs by luciferase reporter gene assay; outline: as §1
# [4] = biological target: T2, Nuclear receptor subfamily 1 group I member 2 (Homo sapiens, UniProt O75469); test: Agonist activity at PXR expressed in human HepG2 cells assessed as transactivation […] by luciferase reporter gene assay
# T2 sequence (O75469 whole entry): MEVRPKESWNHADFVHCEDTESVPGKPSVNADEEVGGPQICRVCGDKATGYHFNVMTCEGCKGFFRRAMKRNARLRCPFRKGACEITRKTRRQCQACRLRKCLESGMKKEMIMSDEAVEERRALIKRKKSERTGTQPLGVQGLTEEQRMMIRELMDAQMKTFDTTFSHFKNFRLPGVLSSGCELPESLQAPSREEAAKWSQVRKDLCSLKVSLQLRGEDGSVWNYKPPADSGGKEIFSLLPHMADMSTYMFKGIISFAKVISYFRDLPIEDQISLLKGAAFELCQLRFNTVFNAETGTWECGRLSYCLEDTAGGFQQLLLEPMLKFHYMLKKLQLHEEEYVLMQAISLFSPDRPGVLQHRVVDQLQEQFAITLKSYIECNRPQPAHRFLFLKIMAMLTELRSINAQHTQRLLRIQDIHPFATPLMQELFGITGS
# [5] = biological target: T1, Bile acid receptor (Homo sapiens); test: Agonist activity at FXR expressed in human HepG2 cells assessed as increase in OSTalpha mRNA level at 10 uM by RT-PCR analysis
# Outline: (§2)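 HepG2 cells exposed to 10 μM test agent, alone or with 10 μM CDCA. mRNA was measured by SYBR Green real-time PCR with 50 ng template and 0.2 μM of each primer. Cycling was 95 °C 2 min, then 40 cycles of 95/55/72 °C. Reactions ran in triplicate. CT was normalised to GAPDH, and ΔΔCT was taken against untreated cells. Four experiments were run.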
# [6] = biological target: T1, Bile acid receptor (Homo sapiens); test: Agonist activity at FXR expressed in human HepG2 cells assessed as increase in BSEP mRNA level at 10 uM by RT-PCR analysis; outline: as §2
# [7] = biological target: T1, Bile acid receptor (Homo sapiens); test: Agonist activity at FXR expressed in human HepG2 cells assessed as effect on SHP mRNA level at 10 uM by RT-PCR analysis; outline: as §2
# [8] = biological target: T1, Bile acid receptor (Homo sapiens); test: Agonist activity at FXR expressed in human HepG2 cells assessed as increase in CYP7A1 mRNA level at 10 uM by RT-PCR analysis relative to control; outline: as §2
# [9] = biological target: T2, Nuclear receptor subfamily 1 group I member 2; test: Antagonist activity at PXR expressed in human HepG2 cells assessed as inhibition of rifaximin-induced CYP3A4 mRNA expression at 50 uM by RT-PCR analysis; conditions: hepg2, 50 µM
# [10] = biological target: T1, Bile acid receptor (Homo sapiens); test: Antagonist activity at FXR expressed in human HepG2 cells assessed as inhibition of 6-ECDCA-mediated transactivation at 10 uM after 48 hrs by luciferase reporter gene assay
# Outline: (§3)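 The FXR/RXR/hsp27-luciferase HepG2 transfection system was used, with test agent co-administered alongside 6-ECDCA. Stimulation was 18 h, starting 48 h after transfection. Luciferase was normalised to β-galactosidase.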
# [11] = biological target: T1, Bile acid receptor (Homo sapiens); test: Antagonist activity at FXR expressed in human HepG2 cells assessed as inhibition of 6-ECDCA-mediated transactivation at 50 uM after 48 hrs by luciferase reporter gene assay; outline: as §3
SMILES,Activity [1],inhibition [2],inhibition [3],Activity [4],Activity [5],Activity [6],Activity [7],fold change (FC) [8],inhibition (INH) [9],inhibition [10],inhibition [11]
C=C1[C@@H](O)CC[C@@]2(C)[C@H]1C[C@@H](O)C1=C3[C@H](O)C[C@H]([C@H](C)CC[C@@H](C)C(C)C)[C@@]3(C)CC[C@@H]12 [CONICASTEROL E],Active,inactive,inactive,Active,Active,Active,inactive,2,Not Active,inactive,inactive
CO[C@H]1/C=C/O[C@@]2(C)Oc3c(C)c(O)c4c(O)c(c5c(nc6cc(C)ccn65)c4c3C2=O)NC(=O)/C(C)=C\C=C\[C@H](C)[C@H](O)[C@@H](C)[C@@H](O)[C@@H](C)[C@H](OC(C)=O)[C@@H]1C [RIFAXIMIN],–,–,–,Active,–,–,–,–,–,–,–
